Test results: ChEMBL document CHEMBL1926565, “Synthesis, antiproliferative activities and telomerase inhibition evaluation of novel asymmetrical 1,2-disubstituted amidoanthraquinone derivatives” (Eur J Med Chem, 2012)
Calls of active or inactive are those of the source. The calls are words filed in the database; no cut-off is given here.

Key:
OVCAR-5 = assay: Cytotoxicity against human OVCAR5 cells assessed as cellular growth at 10 uM; assay type: functional
Procedure, shortened: (§1)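 Single-dose screen run by the NCI across its 60-human-tumour-cell-line panel; growth recorded for each cell line.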

PC-3 = assay: Cytotoxicity against human PC3 cells assessed as cellular growth at 10 uM; assay type: functional; procedure, shortened: as §1
SK-MEL-28 = assay: Cytotoxicity against human SK-MEL-28 cells assessed as cellular growth at 10 uM; assay type: functional; procedure, shortened: as §1
SNB-75 = assay: Cytotoxicity against human SNB75 cells assessed as cellular growth at 10 uM; assay type: functional
HL-60(TB) = assay: Cytotoxicity against human HL-60(TB) cells assessed as cellular growth at 10 uM; assay type: functional; procedure, shortened: as §1
SR = assay: Cytotoxicity against human SR cells assessed as cellular growth at 10 uM; assay type: functional
SK-MEL-2 = assay: Cytotoxicity against human SK-MEL-2 cells assessed as cellular growth at 10 uM; assay type: functional; procedure, shortened: as §1
OVCAR-3 = assay: Cytotoxicity against human OVCAR3 cells assessed as cellular growth at 10 uM; assay type: functional; procedure, shortened: as §1
COLO 205 = assay: Cytotoxicity against human COLO205 cells assessed as cellular growth at 10 uM; assay type: functional; procedure, shortened: as §1
NCI-H226 = assay: Cytotoxicity against human NCI-H226 cells assessed as cellular growth at 10 uM; assay type: functional; procedure, shortened: as §1
SW-620 = assay: Cytotoxicity against human SW620 cells assessed as cellular growth at 10 uM; assay type: functional
A498 = assay: Cytotoxicity against human A498 cells assessed as cellular growth at 10 uM; assay type: functional; procedure, shortened: as §1
MOLT-4 = assay: Cytotoxicity against human MOLT4 cells assessed as cellular growth at 10 uM; assay type: functional; procedure, shortened: as §1
MDA-MB-231 = assay: Cytotoxicity against human MDA-MB-231 cells assessed as cellular growth at 10 uM; assay type: functional; procedure, shortened: as §1
[1] = target: Telomerase reverse transcriptase (Homo sapiens) (UniProt O14746); assay: Residual activity of human TERT in H1299 cells at 1 uM after 24 hrs by SEAP reporter gene assay
A549 = assay: Cytotoxicity against human A549 cells assessed as cellular growth at 10 uM; assay type: functional; procedure, shortened: as §1
HOP-62 = assay: Cytotoxicity against human HOP62 cells assessed as cellular growth at 10 uM; assay type: functional; procedure, shortened: as §1
SK-OV-3 = assay: Cytotoxicity against human SKOV3 cells assessed as cellular growth at 10 uM; assay type: functional
RXF 393 = assay: Cytotoxicity against human RXF393 cells assessed as cellular growth at 10 uM; assay type: functional; procedure, shortened: as §1
CCRF-CEM = assay: Cytotoxicity against human CCRF-CEM cells assessed as cellular growth at 10 uM; assay type: functional; procedure, shortened: as §1
ACHN = assay: Cytotoxicity against human ACHN cells assessed as cellular growth at 10 uM; assay type: functional; procedure, shortened: as §1
IGROV-1 = assay: Cytotoxicity against human IGROV1 cells assessed as cellular growth at 10 uM; assay type: functional; procedure, shortened: as §1
HCC 2998 = assay: Cytotoxicity against human HCC2998 cells assessed as cellular growth at 10 uM; assay type: functional; procedure, shortened: as §1
UACC-62 = assay: Cytotoxicity against human UACC62 cells assessed as cellular growth at 10 uM; assay type: functional
TK-10 = assay: Cytotoxicity against human TK10 cells assessed as cellular growth at 10 uM; assay type: functional
NCI-H322M = assay: Cytotoxicity against human NCI-H322M cells assessed as cellular growth at 10 uM; assay type: functional; procedure, shortened: as §1
MCF7 = assay: Cytotoxicity against human MCF7 cells assessed as cellular growth at 10 uM; assay type: functional; procedure, shortened: as §1
SNB-19 = assay: Cytotoxicity against human SNB19 cells assessed as cellular growth at 10 uM; assay type: functional
NCI-H522 = assay: Cytotoxicity against human NCI-H522 cells assessed as cellular growth at 10 uM; assay type: functional; procedure, shortened: as §1
[2] = target: Telomerase reverse transcriptase (Homo sapiens) (UniProt O14746); assay: Inhibition of telomerase activity in human H1299 cell free extract at 10 uM by modified TRAP assay
Procedure, shortened: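 TRAP assay using total cell lysate from H1299 lung cancer cells as the telomerase source, with protein measured against BSA standards. Compounds tested at 10 µM. Controls were lysate without inhibitor (positive) and RNase A-treated extract without inhibitor (negative).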

LOX IMVI = assay: Cytotoxicity against human LOXIMVI cells assessed as cellular growth at 10 uM; assay type: functional; procedure, shortened: as §1
[3] = Cytotoxicity against human Hs 578T cells assessed as cellular growth at 10 uM; assay type: functional; procedure, shortened: as §1
KM12 = assay: Cytotoxicity against human KM12 cells assessed as cellular growth at 10 uM; assay type: functional; procedure, shortened: as §1
M14 = assay: Cytotoxicity against human M14 cells assessed as cellular growth at 10 uM; assay type: functional; procedure, shortened: as §1
OVCAR-4 = assay: Cytotoxicity against human OVCAR4 cells assessed as cellular growth at 10 uM; assay type: functional; procedure, shortened: as §1
SF-295 = assay: Cytotoxicity against human SF295 cells assessed as cellular growth at 10 uM; assay type: functional; procedure, shortened: as §1
MDA-MB-468 = assay: Cytotoxicity against human MDA-MB-468 cells assessed as cellular growth at 10 uM; assay type: functional; procedure, shortened: as §1
SK-MEL-5 = assay: Cytotoxicity against human SK-MEL-5 cells assessed as cellular growth at 10 uM; assay type: functional
UACC-257 = assay: Cytotoxicity against human UACC257 cells assessed as cellular growth at 10 uM; assay type: functional
[4] = target: Telomerase reverse transcriptase (Homo sapiens) (UniProt O14746); assay: Residual activity of human TERT in H1299 cells at 100 uM after 24 hrs by SEAP reporter gene assay
[5] = Growth of human H1299 cells at 1 uM after 48 hrs by MTT assay; settings: NCI-H1299, 48 h
BT-549 = assay: Cytotoxicity against human BT549 cells assessed as cellular growth at 10 uM; assay type: functional; procedure, shortened: as §1
NCI-H23 = assay: Cytotoxicity against human NCI-H23 cells assessed as cellular growth at 10 uM; assay type: functional; procedure, shortened: as §1
HOP-92 = assay: Cytotoxicity against human HOP92 cells assessed as cellular growth at 10 uM; assay type: functional; procedure, shortened: as §1
SF-539 = assay: Cytotoxicity against human SF539 cells assessed as cellular growth at 10 uM; assay type: functional; procedure, shortened: as §1
CAKI-1 = assay: Cytotoxicity against human Caki1 cells assessed as cellular growth at 10 uM; assay type: functional; procedure, shortened: as §1
K562 = assay: Cytotoxicity against human K562 cells assessed as cellular growth at 10 uM; assay type: functional; procedure, shortened: as §1
[6] = Growth of human H1299 cells at 10 uM after 48 hrs by MTT assay; settings: NCI-H1299, 48 h
[7] = target: Telomerase reverse transcriptase (Homo sapiens) (UniProt O14746); assay: Residual activity of human TERT in H1299 cells at 10 uM after 24 hrs by SEAP reporter gene assay
786-0 = assay: Cytotoxicity against human 786-0 cells assessed as cellular growth at 10 uM; assay type: functional; procedure, shortened: as §1
EKVX = assay: Cytotoxicity against human EKVX cells assessed as cellular growth at 10 uM; assay type: functional; procedure, shortened: as §1
NCI/ADR-RES = assay: Cytotoxicity against human NCI/ADR-RES cells assessed as cellular growth at 10 uM; assay type: functional; procedure, shortened: as §1

Chain of Telomerase reverse transcriptase (Homo sapiens) (O14746 whole entry): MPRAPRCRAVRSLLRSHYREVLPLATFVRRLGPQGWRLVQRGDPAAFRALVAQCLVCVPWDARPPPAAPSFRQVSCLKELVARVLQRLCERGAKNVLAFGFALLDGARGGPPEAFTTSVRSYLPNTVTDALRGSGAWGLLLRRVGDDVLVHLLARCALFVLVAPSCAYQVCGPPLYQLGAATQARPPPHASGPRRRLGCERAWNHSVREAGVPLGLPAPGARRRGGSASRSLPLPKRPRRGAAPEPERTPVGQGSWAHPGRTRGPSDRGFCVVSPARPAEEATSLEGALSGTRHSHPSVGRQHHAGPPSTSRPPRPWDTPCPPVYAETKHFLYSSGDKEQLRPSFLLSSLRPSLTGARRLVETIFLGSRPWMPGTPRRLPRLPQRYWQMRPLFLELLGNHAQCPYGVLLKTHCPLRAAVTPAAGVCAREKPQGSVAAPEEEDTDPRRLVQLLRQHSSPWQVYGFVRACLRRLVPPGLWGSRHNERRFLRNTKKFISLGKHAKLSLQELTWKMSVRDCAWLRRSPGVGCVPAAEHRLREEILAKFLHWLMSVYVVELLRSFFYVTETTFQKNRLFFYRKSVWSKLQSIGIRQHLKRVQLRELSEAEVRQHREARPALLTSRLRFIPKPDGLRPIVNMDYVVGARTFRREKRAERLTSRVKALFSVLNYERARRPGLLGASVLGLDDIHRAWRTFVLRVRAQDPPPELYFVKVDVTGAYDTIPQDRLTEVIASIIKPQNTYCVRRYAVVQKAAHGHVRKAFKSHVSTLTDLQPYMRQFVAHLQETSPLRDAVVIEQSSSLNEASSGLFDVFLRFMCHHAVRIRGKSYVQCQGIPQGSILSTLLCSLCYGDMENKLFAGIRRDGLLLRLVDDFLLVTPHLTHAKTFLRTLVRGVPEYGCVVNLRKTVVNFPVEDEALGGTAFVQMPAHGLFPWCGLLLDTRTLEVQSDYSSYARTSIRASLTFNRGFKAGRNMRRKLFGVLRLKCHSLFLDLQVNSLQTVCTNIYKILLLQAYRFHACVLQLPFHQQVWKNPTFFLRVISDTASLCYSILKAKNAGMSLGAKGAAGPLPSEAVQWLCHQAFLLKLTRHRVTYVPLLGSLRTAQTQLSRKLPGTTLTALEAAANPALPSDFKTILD

Compound Cc1ccc(C(=O)Nc2ccc3c(c2NC(=O)c2ccc(C)cc2)C(=O)c2ccccc2C3=O)cc1 has an Activity (OVCAR-5) of 110.18%, an Activity (PC-3) of 82.91% and an Activity (SK-MEL-28) of 99.46%. It also gave an Activity (SNB-75) of 102.26%, an Activity (HL-60(TB)) of 73.11% and an Activity (SR) of 87.69%. It also gave an Activity (SK-MEL-2) of 100.65%, an Activity (OVCAR-3) of 97.9% and an Activity (COLO 205) of 108.57%. The Activity (NCI-H226) was 91.14%, the Activity (SW-620) was 93.79% and the Activity (A498) was 124.08%. It also gave an Activity (MOLT-4) of 89.63%, an Activity (MDA-MB-231) of 93.29% and a residual activity [1] of 108%. It also gave an Activity (A549) of 90.46%, an Activity (HOP-62) of 105.23% and an Activity (SK-OV-3) of 109.62%. For the same compound, the Activity (RXF 393) was 88.25%, the Activity (CCRF-CEM) was 79.02% and the Activity (ACHN) was 112.43%. It also gave an Activity (IGROV-1) of 78.71%, an Activity (HCC 2998) of 84.68% and an Activity (UACC-62) of 87.5%. The Activity (TK-10) was 124.91%, the Activity (NCI-H322M) was 97.74% and the Activity (MCF7) was 71.71%. For the same compound, the Activity (SNB-19) was 103.91%, the Activity (NCI-H522) was 72.05% and the inhibition [2] was “inactive”. The Activity (LOX IMVI) was 84.41%, the Activity [3] was 105.96% and the Activity (KM12) was 94.21%. The Activity (M14) was 91.57%, the Activity (OVCAR-4) was 104.32% and the Activity (SF-295) was 110.81%. It also gave an Activity (MDA-MB-468) of 104.17%, an Activity (SK-MEL-5) of 94.04% and an Activity (UACC-257) of 98.46%. The residual activity [4] was 30%, the growth, % of control at 1 µM [5] was 100% and the Activity (BT-549) was 95.39%. For the same compound, the Activity (NCI-H23) was 90.57%, the Activity (HOP-92) was 91.21% and the Activity (SF-539) was 97.26%. The Activity (CAKI-1) was 94.89%, the Activity (K562) was 107.54% and the growth, % of control at 10 µM [6] was 116%. For the same compound, the residual activity [7] was 97% and the Activity (786-0) was 116.17%.

In the case of Cc1ccc(C(=O)Nc2c(NC(=O)CN3CCCC3)ccc3c2C(=O)c2ccccc2C3=O)cc1, the Activity (OVCAR-5) was 102.31%, the Activity (PC-3) was 75% and the Activity (SK-MEL-28) was 92.18%. The Activity (SNB-75) was 66.03%, the Activity (HL-60(TB)) was 96.11% and the Activity (SK-MEL-2) was 102.17%. The Activity (OVCAR-3) was 77.82%, the Activity (COLO 205) was 65.6% and the Activity (NCI-H226) was 90.22%. The Activity (SW-620) was 82.29%, the Activity (A498) was 68.12% and the Activity (MOLT-4) was 48.2%. The Activity (MDA-MB-231) was 73.34%, the residual activity [1] was 81% and the Activity (A549) was 84.88%. It also gave an Activity (HOP-62) of 113.43%, an Activity (SK-OV-3) of 82.13% and an Activity (RXF 393) of 63.8%. It also gave an Activity (CCRF-CEM) of 39.61%, an Activity (ACHN) of 82.23% and an Activity (IGROV-1) of 106.07%. The Activity (HCC 2998) was 84.6%, the Activity (UACC-62) was 76.82% and the Activity (TK-10) was 86.85%. The Activity (NCI-H322M) was 82.5%, the Activity (EKVX) was 65.93% and the Activity (MCF7) was 70.79%. The Activity (SNB-19) was 108.22%, the Activity (NCI-H522) was 103.02% and the inhibition [2] was “inactive”. For the same compound, the Activity (LOX IMVI) was 80.62%, the Activity [3] was 69.39% and the Activity (KM12) was 51.05%. The Activity (M14) was 88.01%, the Activity (OVCAR-4) was 47.06% and the Activity (SF-295) was 68.97%. It also gave an Activity (MDA-MB-468) of 69.27%, an Activity (NCI/ADR-RES) of 50.86% and an Activity (SK-MEL-5) of 61.74%. The Activity (UACC-257) was 92.83%, the residual activity [4] was 3% and the growth, % of control at 1 µM [5] was 88%. For the same compound, the Activity (BT-549) was 81.58%, the Activity (NCI-H23) was 73.29% and the Activity (HOP-92) was 59.33%. It also gave an Activity (SF-539) of 81.29%, an Activity (CAKI-1) of 55.64% and an Activity (K562) of 40.86%. It also gave a growth, % of control at 10 µM [6] of 69%, a residual activity [7] of 59% and an Activity (786-0) of 65.15%.
